“Also recorded” adds a separate entry of the source.
Assays:
[1] = tested on: Neuro-2A neuroblastoma cells; assay: MTT cell viability assay under Aβ-induced cytotoxicity; assay type: cell-based, Murine; settings: Neuro-2A cells exposed to Aβ
Outline: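 Neuro-2A cells grown in DMEM with 10% FBS and penicillin-streptomycin at 37°C, 5% CO2. Cells briefly trypsinised, seeded at 2,000–4,000 cells/mL, and rested 6 h. Aβ25–35 (from 833 µM solution), test compound (from 250 µM solution) and MTT were added together for 6 h. Extraction buffer (acetic acid/SDS in DMF/water, pH 4.7) was then added, with 6 h shaking in the dark at 37°C. A570 was expressed relative to an Aβ-free control.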

[2] = ref [74]; cited from earlier work
[3] = tested on: XO; settings: cited from earlier work

O=C(/C=C/c1ccc(O)c(O)c1)c1cccc(O)c1 [Compound 8, (E)-3-(3,4-dihydroxyphenyl)-1-(3-hydroxyphenyl)prop-2-en-1-one]
protection of cells against Aβ/ROS-induced stress (in words) [1]: only modest protection

O=C(/C=C/c1ccc(O)c(O)c1)c1c(O)cccc1O [Compound 11, (E)-1-(2,6-dihydroxyphenyl)-3-(3,4-dihydroxyphenyl)prop-2-en-1-one]
protection of cells against Aβ/ROS-induced stress (in words) [1]: increased cell viability at a modest but noticeable level

O=C(/C=C/c1ccc(O)c(O)c1)c1ccc(O)cc1O [Compound 15, (E)-1-(2,4-dihydroxyphenyl)-3-(3,4-dihydroxyphenyl)prop-2-en-1-one]
protection of cells against Aβ/ROS-induced stress (in words) [1]: best level of protection

O=C(/C=C/c1ccc(O)c(O)c1O)c1ccc(O)c(O)c1O [Compound 20, (E)-1,3-bis(2,3,4-trihydroxyphenyl)prop-2-en-1-one]
protection of cells against Aβ/ROS-induced stress (in words) [1]: best level of protection

Oc1cccc(O)c1 [resorcinol]
standard reduction potential [2]: 720 mV

Oc1ccc(O)cc1 [hydroquinone]
standard reduction potential [2]: 459 mV

O=C(/C=C/c1cccc(O)c1)c1ccc(O)cc1O [Compound 10, (E)-1-(2,4-dihydroxyphenyl)-3-(3-hydroxyphenyl)prop-2-en-1-one]
protection of cells against Aβ/ROS-induced stress (in words) [1]: poor rescue compound

O=C(/C=C/c1ccc(O)c(O)c1)c1ccc(O)c(O)c1 [Compound 13, (E)-1,3-bis(3,4-dihydroxyphenyl)prop-2-en-1-one]
protection of cells against Aβ/ROS-induced stress (in words) [1]: increased cell viability at a modest but noticeable level

O=C(/C=C/c1ccc(O)c(O)c1)c1cc(O)ccc1O [Compound 12, (E)-1-(2,5-dihydroxyphenyl)-3-(3,4-dihydroxyphenyl)prop-2-en-1-one]
protection of cells against Aβ/ROS-induced stress (in words) [1]: good rescue properties; also recorded: increased cell viability at a modest but noticeable level

O=C(/C=C/c1ccc(O)c(O)c1)c1ccc(O)c(O)c1O [Compound 18, (E)-3-(3,4-dihydroxyphenyl)-1-(2,3,4-trihydroxyphenyl)prop-2-en-1-one]
protection of cells against Aβ/ROS-induced stress (in words) [1]: best level of protection

Cc1nc(-c2ccc(OCC(C)C)c(C#N)c2)sc1C(=O)O [febuxostat]
potency (XO inhibition) ([3]; ref [16]): subnanomolar range

O=C(/C=C/c1cccc(O)c1O)c1ccc(O)c(O)c1 [Compound 16, (E)-3-(2,3-dihydroxyphenyl)-1-(3,4-dihydroxyphenyl)prop-2-en-1-one]
protection of cells against Aβ/ROS-induced stress (in words) [1]: increased cell viability at a modest but noticeable level

O=C(/C=C/c1cc(O)ccc1O)c1ccc(O)c(O)c1 [Compound 17, (E)-3-(2,5-dihydroxyphenyl)-1-(3,4-dihydroxyphenyl)prop-2-en-1-one]
protection of cells against Aβ/ROS-induced stress (in words) [1]: best level of protection

O=C(/C=C/c1ccc(O)c(O)c1O)c1ccc(O)c(O)c1 [Compound 19, (E)-1-(3,4-dihydroxyphenyl)-3-(2,3,4-trihydroxyphenyl)prop-2-en-1-one]
protection of cells against Aβ/ROS-induced stress (in words) [1]: increased cell viability at a modest but noticeable level

Oc1ncnc2[nH]ncc12 [Allopurinol]
IC50 ([3]; read-out: IC50 (XO inhibition), ref [6]): 0.2 to 50 µM

Oc1ccccc1O [catechol]
standard reduction potential [2]: 530 mV

O=C(/C=C/c1ccc(O)c(O)c1)c1ccc(O)cc1 [Compound 9, (E)-3-(3,4-dihydroxyphenyl)-1-(4-hydroxyphenyl)prop-2-en-1-one]
protection of cells against Aβ/ROS-induced stress (in words) [1]: increased cell viability at a modest but noticeable level

O=C(/C=C/c1ccc(O)c(O)c1)c1cc(O)cc(O)c1 [Compound 14, (E)-3-(3,4-dihydroxyphenyl)-1-(3,5-dihydroxyphenyl)prop-2-en-1-one]
protection of cells against Aβ/ROS-induced stress (in words) [1]: increased cell viability at a modest but noticeable level
